From ChEMBL document CHEMBL3797186, “Single Residue Substitutions That Confer Voltage-Gated Sodium Ion Channel Subtype Selectivity in the NaV1.7 Inhibitory Peptide GpTx-1” (J Med Chem, 2016)
Positions of bridges follow the written chain, without caps; N, C: chain ends. Residues, ends and D or L forms follow the SMILES beside them.

Legend:
[1] = biological target: Sodium channel protein type 5 subunit alpha (Homo sapiens, UniProt Q14524); experiment: Inhibition of human Nav1.5 expressed in HEK293 cells assessed as inward peak current by ion-works quattro patch clamp electrophysiology method; type: cell-based
How it was run: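 Stable HEK293 line expressing human NaV1.5, recorded by population patch clamp on the IonWorks Quattro.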

[2] = biological target: Sodium channel protein type 9 subunit alpha (Homo sapiens, UniProt Q15858); experiment: Inhibition of human Nav1.7 expressed in HEK293 cells assessed as inward peak current by ion-works quattro patch clamp electrophysiology method; type: cell-based
Sequence of Sodium channel protein type 9 subunit alpha (Q15858 whole entry): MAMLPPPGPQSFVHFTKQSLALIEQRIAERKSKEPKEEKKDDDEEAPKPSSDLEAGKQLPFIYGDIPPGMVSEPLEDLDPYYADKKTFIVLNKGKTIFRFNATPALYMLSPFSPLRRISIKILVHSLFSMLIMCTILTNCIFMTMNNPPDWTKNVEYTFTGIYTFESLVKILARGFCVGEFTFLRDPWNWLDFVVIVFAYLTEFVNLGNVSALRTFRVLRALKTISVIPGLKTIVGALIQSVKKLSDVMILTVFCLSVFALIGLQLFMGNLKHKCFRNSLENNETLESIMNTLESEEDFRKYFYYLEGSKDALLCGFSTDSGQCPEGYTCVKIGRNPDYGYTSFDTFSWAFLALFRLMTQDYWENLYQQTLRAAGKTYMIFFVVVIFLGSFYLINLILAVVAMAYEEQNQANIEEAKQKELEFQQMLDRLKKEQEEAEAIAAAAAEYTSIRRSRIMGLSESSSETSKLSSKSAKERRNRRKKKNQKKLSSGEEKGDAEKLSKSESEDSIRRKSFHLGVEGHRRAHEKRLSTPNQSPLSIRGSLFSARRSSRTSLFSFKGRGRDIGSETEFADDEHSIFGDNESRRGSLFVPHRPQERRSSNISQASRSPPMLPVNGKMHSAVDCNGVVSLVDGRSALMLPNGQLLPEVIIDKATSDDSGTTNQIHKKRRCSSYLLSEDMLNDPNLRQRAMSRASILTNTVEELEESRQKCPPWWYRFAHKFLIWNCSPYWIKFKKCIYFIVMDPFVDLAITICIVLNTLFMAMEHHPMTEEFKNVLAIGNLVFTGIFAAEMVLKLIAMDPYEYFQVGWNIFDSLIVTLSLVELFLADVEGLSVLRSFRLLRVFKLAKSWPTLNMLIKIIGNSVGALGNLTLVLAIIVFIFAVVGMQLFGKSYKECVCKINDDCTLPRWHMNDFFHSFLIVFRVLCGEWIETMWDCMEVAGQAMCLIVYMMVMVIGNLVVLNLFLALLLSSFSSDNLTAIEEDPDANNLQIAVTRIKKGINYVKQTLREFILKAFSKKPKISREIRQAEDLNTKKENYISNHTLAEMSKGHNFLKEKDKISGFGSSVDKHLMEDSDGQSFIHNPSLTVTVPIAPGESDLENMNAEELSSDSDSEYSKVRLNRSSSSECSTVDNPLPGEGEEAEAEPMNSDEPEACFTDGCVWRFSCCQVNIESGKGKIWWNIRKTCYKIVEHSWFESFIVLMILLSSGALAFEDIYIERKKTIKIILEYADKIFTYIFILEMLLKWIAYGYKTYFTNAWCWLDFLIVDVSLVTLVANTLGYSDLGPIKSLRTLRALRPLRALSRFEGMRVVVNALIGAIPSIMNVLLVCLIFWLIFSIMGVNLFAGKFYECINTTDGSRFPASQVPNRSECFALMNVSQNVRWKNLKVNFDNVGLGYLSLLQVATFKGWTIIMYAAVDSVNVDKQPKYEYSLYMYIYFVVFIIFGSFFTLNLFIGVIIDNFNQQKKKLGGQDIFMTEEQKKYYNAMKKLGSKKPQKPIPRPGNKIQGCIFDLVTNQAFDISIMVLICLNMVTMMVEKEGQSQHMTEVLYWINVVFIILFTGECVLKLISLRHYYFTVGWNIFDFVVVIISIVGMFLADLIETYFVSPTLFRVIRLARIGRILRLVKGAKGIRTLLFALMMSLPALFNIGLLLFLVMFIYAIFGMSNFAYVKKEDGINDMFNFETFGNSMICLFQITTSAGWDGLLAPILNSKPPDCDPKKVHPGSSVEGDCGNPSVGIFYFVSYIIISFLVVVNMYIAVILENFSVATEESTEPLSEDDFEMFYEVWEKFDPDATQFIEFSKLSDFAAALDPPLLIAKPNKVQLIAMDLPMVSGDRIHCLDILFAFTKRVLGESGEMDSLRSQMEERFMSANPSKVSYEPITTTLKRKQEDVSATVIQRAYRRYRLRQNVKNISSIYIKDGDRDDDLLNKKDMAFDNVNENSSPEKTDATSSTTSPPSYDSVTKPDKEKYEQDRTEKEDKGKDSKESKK

Sequence of Sodium channel protein type 5 subunit alpha (Q14524 whole entry): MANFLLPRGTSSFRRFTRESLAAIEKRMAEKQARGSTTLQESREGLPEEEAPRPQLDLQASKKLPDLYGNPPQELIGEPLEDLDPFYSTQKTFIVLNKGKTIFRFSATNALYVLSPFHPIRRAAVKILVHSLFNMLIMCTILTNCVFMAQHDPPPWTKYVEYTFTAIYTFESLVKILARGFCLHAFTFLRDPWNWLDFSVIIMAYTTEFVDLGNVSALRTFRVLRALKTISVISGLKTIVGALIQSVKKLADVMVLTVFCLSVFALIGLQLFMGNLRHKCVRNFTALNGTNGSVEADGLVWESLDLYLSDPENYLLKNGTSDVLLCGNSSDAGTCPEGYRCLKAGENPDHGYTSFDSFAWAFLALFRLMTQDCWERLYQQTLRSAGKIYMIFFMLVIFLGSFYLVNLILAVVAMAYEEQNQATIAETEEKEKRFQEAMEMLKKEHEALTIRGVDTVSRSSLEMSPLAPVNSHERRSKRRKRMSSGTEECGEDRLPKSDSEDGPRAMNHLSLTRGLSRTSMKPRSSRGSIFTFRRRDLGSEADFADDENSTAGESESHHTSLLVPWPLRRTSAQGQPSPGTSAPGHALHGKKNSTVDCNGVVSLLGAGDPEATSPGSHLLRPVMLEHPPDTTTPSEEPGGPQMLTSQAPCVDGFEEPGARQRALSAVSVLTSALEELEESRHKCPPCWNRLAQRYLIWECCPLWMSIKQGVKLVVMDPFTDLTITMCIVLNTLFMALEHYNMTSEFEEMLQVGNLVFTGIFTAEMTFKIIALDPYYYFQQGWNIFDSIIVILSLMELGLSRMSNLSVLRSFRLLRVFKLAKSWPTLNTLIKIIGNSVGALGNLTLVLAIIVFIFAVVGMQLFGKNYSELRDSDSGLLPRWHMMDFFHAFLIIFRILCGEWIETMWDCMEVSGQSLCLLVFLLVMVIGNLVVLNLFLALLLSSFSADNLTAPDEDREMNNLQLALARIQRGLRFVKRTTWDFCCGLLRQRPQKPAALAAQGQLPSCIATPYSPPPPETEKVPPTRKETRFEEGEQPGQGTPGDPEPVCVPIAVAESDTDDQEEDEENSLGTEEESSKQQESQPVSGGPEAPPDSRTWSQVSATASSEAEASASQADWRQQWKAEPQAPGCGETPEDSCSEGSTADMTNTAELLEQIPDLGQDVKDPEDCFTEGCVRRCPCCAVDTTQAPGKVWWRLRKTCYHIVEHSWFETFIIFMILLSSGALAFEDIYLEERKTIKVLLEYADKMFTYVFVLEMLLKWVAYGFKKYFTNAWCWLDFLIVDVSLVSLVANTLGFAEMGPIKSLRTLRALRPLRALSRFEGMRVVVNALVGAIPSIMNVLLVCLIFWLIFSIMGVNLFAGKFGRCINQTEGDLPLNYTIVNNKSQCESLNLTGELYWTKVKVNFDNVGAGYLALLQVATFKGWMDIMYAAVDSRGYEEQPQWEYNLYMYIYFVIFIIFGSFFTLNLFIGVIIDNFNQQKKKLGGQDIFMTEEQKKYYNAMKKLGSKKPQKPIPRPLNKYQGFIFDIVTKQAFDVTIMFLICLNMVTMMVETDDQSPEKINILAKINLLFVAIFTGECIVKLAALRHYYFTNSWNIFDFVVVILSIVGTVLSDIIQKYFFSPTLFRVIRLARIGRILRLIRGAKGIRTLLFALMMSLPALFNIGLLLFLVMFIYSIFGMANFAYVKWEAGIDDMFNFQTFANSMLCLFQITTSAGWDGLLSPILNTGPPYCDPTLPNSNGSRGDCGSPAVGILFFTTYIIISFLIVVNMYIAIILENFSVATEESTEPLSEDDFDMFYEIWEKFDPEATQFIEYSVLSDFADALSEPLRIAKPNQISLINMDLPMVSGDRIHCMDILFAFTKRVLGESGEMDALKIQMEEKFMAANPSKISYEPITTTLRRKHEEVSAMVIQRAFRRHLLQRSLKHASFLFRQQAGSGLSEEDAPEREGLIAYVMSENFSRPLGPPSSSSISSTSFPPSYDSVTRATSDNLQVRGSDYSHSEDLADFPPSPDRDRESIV

Structure (SMILES) | IC50 [1] [nM] | IC50 [2] [nM]
CC[C@H](C)[C@@H]1NC(=O)[C@@H]2CSSC[C@@H]3NC(=O)[C@H](C(C)C)NC(=O)[C@H](CC(C)C)NC(=O)[C@H](CC(N)=O)NC(=O)[C@@H]4CCCN4C(=O)[C@H](CCCNC(=N)N)NC(=O)[C@H](CSSC[C@H](NC(=O)[C@@H](N)CC(=O)O)C(=O)N[C@@H](CC(C)C)C(=O)NCC(=O)N[C@@H](Cc4ccccc4)C(=O)N[C@@H](CCCCN)C(=O)N[C@@H](CCCNC(=N)N)C(=O)N[C@@H](CCCCN)C(=O)N2)NC(=O)[C@H](CSSC[C@@H](C(=O)N[C@@H](CCCCN)C(=O)N[C@@H](Cc2ccc(O)cc2)C(=O)N[C@H](C(=O)N[C@@H](Cc2ccccc2)C(N)=O)C(C)C)NC(=O)[C@H](Cc2c[nH]c4ccccc24)NC(=O)[C@H](CCCCN)NC(=O)[C@H](Cc2cnc[nH]2)NC(=O)[C@H]([C@@H](C)O)NC(=O)[C@H](CCCNC(=N)N)NC(=O)[C@H](CO)NC3=O)NC(=O)[C@H](CCCCN)NC(=O)[C@H](CC(=O)O)NC(=O)[C@H](CC(N)=O)NC(=O)[C@H](CC(=O)O)NC(=O)[C@@H]2CCCN2C1=O (H-DCLGFKRKCIPDNDKCCRPNLVCSRTHKWCKYVF-NH2; disulfide 2-17, 9-23, 16-30) | > 5000 | > 5000
CC[C@H](C)[C@@H]1NC(=O)[C@@H]2CSSC[C@@H]3NC(=O)[C@H](C(C)C)NC(=O)[C@H](Cc4c[nH]c5ccccc45)NC(=O)[C@H](CC(N)=O)NC(=O)[C@@H]4CCCN4C(=O)[C@H](CCCNC(=N)N)NC(=O)[C@H](CSSC[C@H](NC(=O)[C@@H](N)CC(=O)O)C(=O)N[C@@H](CC(C)C)C(=O)NCC(=O)N[C@@H](Cc4ccccc4)C(=O)N[C@@H](CCSC)C(=O)N[C@@H](CCCNC(=N)N)C(=O)N[C@@H](CCCCN)C(=O)N2)NC(=O)[C@H](CSSC[C@@H](C(=O)N[C@@H](CCCCN)C(=O)N[C@@H](Cc2ccc(O)cc2)C(=O)N[C@H](C(=O)N[C@@H](Cc2ccccc2)C(N)=O)C(C)C)NC(=O)[C@H](Cc2c[nH]c4ccccc24)NC(=O)[C@H](CCCCN)NC(=O)[C@H](Cc2cnc[nH]2)NC(=O)[C@H]([C@@H](C)O)NC(=O)[C@H](CCCNC(=N)N)NC(=O)[C@H](CO)NC3=O)NC(=O)[C@H](CCCCN)NC(=O)[C@H](CC(=O)O)NC(=O)[C@H](CC(N)=O)NC(=O)[C@H](CC(=O)O)NC(=O)[C@@H]2CCCN2C1=O (H-DCLGFMRKCIPDNDKCCRPNWVCSRTHKWCKYVF-NH2; disulfide 2-17, 9-23, 16-30) | > 5000 | 110
CC[C@H](C)[C@@H]1NC(=O)[C@@H]2CSSC[C@@H]3NC(=O)[C@H](C(C)C)NC(=O)[C@H](CC(C)C)NC(=O)[C@H](CC(N)=O)NC(=O)[C@@H]4CCCN4C(=O)[C@H](CCCNC(=N)N)NC(=O)[C@H](CSSC[C@H](NC(=O)[C@@H](N)CC(=O)O)C(=O)N[C@@H](CC(C)C)C(=O)NCC(=O)N[C@@H](Cc4ccccc4)C(=O)N[C@@H](CCSC)C(=O)N[C@@H](CCCNC(=N)N)C(=O)N[C@@H](CCCCN)C(=O)N2)NC(=O)[C@H](CSSC[C@@H](C(=O)N[C@@H](Cc2c[nH]c4ccccc24)C(=O)N[C@@H](Cc2ccc(O)cc2)C(=O)N[C@H](C(=O)N[C@@H](Cc2ccccc2)C(N)=O)C(C)C)NC(=O)[C@H](Cc2c[nH]c4ccccc24)NC(=O)[C@H](CCCCN)NC(=O)[C@H](Cc2c[nH]cn2)NC(=O)[C@H]([C@@H](C)O)NC(=O)[C@H](CCCNC(=N)N)NC(=O)[C@H](CO)NC3=O)NC(=O)[C@H](CCCCN)NC(=O)[C@H](CC(=O)O)NC(=O)[C@H](CC(N)=O)NC(=O)[C@H](CC(=O)O)NC(=O)[C@@H]2CCCN2C1=O (H-DCLGFMRKCIPDNDKCCRPNLVCSRTHKWCWYVF-NH2; disulfide 2-17, 9-23, 16-30) | > 5000 | > 4900
CC[C@H](C)[C@@H]1NC(=O)[C@@H]2CSSC[C@@H]3NC(=O)[C@H](C(C)C)NC(=O)[C@H](CC(C)C)NC(=O)[C@H](CC(N)=O)NC(=O)[C@@H]4CCCN4C(=O)[C@H](CCCNC(=N)N)NC(=O)[C@H](CSSC[C@H](NC(=O)[C@H](CC(=O)O)NC(=O)[C@@H](N)CCCCN)C(=O)N[C@@H](CC(C)C)C(=O)NCC(=O)N[C@@H](Cc4ccccc4)C(=O)N[C@@H](CCSC)C(=O)N[C@@H](CCCNC(=N)N)C(=O)N[C@@H](CCCCN)C(=O)N2)NC(=O)[C@H](CSSC[C@@H](C(=O)N[C@@H](CCCCN)C(=O)N[C@@H](Cc2ccc(O)cc2)C(=O)N[C@H](C(=O)N[C@@H](Cc2ccccc2)C(N)=O)C(C)C)NC(=O)[C@H](Cc2c[nH]c4ccccc24)NC(=O)[C@H](CCCCN)NC(=O)[C@H](Cc2cnc[nH]2)NC(=O)[C@H]([C@@H](C)O)NC(=O)[C@H](CCCNC(=N)N)NC(=O)[C@H](CO)NC3=O)NC(=O)[C@H](CCCCN)NC(=O)[C@H](CC(=O)O)NC(=O)[C@H](CC(N)=O)NC(=O)[C@H](CC(=O)O)NC(=O)[C@@H]2CCCN2C1=O | > 5000 | 120
CC[C@H](C)[C@@H]1NC(=O)[C@@H]2CSSC[C@@H]3NC(=O)[C@H](C(C)C)NC(=O)[C@H](CC(C)C)NC(=O)[C@H](CCCCN)NC(=O)[C@@H]4CCCN4C(=O)[C@H](CCCNC(=N)N)NC(=O)[C@H](CSSC[C@H](NC(=O)[C@@H](N)CC(=O)O)C(=O)N[C@@H](CC(C)C)C(=O)NCC(=O)N[C@@H](Cc4ccccc4)C(=O)N[C@@H](CCSC)C(=O)N[C@@H](CCCNC(=N)N)C(=O)N[C@@H](CCCCN)C(=O)N2)NC(=O)[C@H](CSSC[C@@H](C(=O)N[C@@H](CCCCN)C(=O)N[C@@H](Cc2ccc(O)cc2)C(=O)N[C@H](C(=O)N[C@@H](Cc2ccccc2)C(N)=O)C(C)C)NC(=O)[C@H](Cc2c[nH]c4ccccc24)NC(=O)[C@H](CCCCN)NC(=O)[C@H](Cc2cnc[nH]2)NC(=O)[C@H]([C@@H](C)O)NC(=O)[C@H](CCCNC(=N)N)NC(=O)[C@H](CO)NC3=O)NC(=O)[C@H](CCCCN)NC(=O)[C@H](CC(=O)O)NC(=O)[C@H](CC(N)=O)NC(=O)[C@H](CC(=O)O)NC(=O)[C@@H]2CCCN2C1=O (H-DCLGFMRKCIPDNDKCCRPKLVCSRTHKWCKYVF-NH2; disulfide 2-17, 9-23, 16-30) | > 5000 | 630
CSCC[C@@H]1NC(=O)[C@H](Cc2ccccc2)NC(=O)CNC(=O)[C@H](CC(C)C)NC(=O)[C@@H](NC(=O)[C@@H](N)CC(=O)O)CSSC[C@@H]2NC(=O)[C@@H]3CSSC[C@@H](C(=O)N[C@@H](CCCCN)C(=O)N[C@@H](Cc4ccc(O)cc4)C(=O)N[C@H](C(=O)N[C@@H](Cc4ccccc4)C(N)=O)C(C)C)NC(=O)[C@H](Cc4c[nH]c5ccccc45)NC(=O)[C@H](CCCCN)NC(=O)[C@H](Cc4cnc[nH]4)NC(=O)[C@H]([C@@H](C)O)NC(=O)[C@H](CCCNC(=N)N)NC(=O)[C@H](CO)NC(=O)[C@H](CSSC[C@H](NC(=O)[C@H](CCCCN)NC(=O)[C@H](CCCNC(=N)N)NC1=O)C(=O)N[C@@H](CCCNC(=N)N)C(=O)N1CCC[C@H]1C(=O)N[C@@H](CC(=O)O)C(=O)N[C@@H](CC(N)=O)C(=O)N[C@@H](CC(=O)O)C(=O)N[C@@H](CCCCN)C(=O)N3)NC(=O)[C@H](C(C)C)NC(=O)[C@H](CC(C)C)NC(=O)[C@H](CC(N)=O)NC(=O)[C@@H]1CCCN1C(=O)[C@H](CCCNC(=N)N)NC2=O (H-DCLGFMRKCRPDNDKCCRPNLVCSRTHKWCKYVF-NH2; disulfide 2-17, 9-23, 16-30) | > 5000 | 170
CSCC[C@@H]1NC(=O)[C@H](Cc2ccccc2)NC(=O)CNC(=O)[C@H](CC(C)C)NC(=O)[C@@H](NC(=O)[C@@H](N)CC(=O)O)CSSC[C@@H]2NC(=O)[C@@H]3CSSC[C@@H](C(=O)N[C@@H](CCCCN)C(=O)N[C@@H](Cc4ccc(O)cc4)C(=O)N[C@H](C(=O)N[C@@H](Cc4ccccc4)C(N)=O)C(C)C)NC(=O)[C@H](Cc4c[nH]c5ccccc45)NC(=O)[C@H](CCCCN)NC(=O)[C@H](Cc4cnc[nH]4)NC(=O)[C@H]([C@@H](C)O)NC(=O)[C@H](CCCNC(=N)N)NC(=O)[C@H](CO)NC(=O)[C@H](CSSC[C@H](NC(=O)[C@H](CCCCN)NC(=O)[C@H](CCCNC(=N)N)NC1=O)C(=O)N[C@@H](CC(C)C)C(=O)N1CCC[C@H]1C(=O)N[C@@H](CC(=O)O)C(=O)N[C@@H](CC(N)=O)C(=O)N[C@@H](CC(=O)O)C(=O)N[C@@H](CCCCN)C(=O)N3)NC(=O)[C@H](C(C)C)NC(=O)[C@H](CC(C)C)NC(=O)[C@H](CC(N)=O)NC(=O)[C@@H]1CCCN1C(=O)[C@H](CCCNC(=N)N)NC2=O (H-DCLGFMRKCLPDNDKCCRPNLVCSRTHKWCKYVF-NH2; disulfide 2-17, 9-23, 16-30) | > 5000 | 140
CC[C@H](C)[C@@H]1NC(=O)[C@@H]2CSSC[C@@H]3NC(=O)[C@H](C(C)C)NC(=O)[C@H](CC(C)C)NC(=O)[C@H](CC(N)=O)NC(=O)[C@@H]4CCCN4C(=O)[C@H](CCCNC(=N)N)NC(=O)[C@H](CSSC[C@H](NC(=O)[C@@H](N)CC(=O)O)C(=O)N[C@@H](CC(C)C)C(=O)NCC(=O)N[C@@H](Cc4ccccc4)C(=O)N[C@@H](Cc4cc5ccccc5[nH]4)C(=O)N[C@@H](CCCNC(=N)N)C(=O)N[C@@H](CCCCN)C(=O)N2)NC(=O)[C@H](CSSC[C@@H](C(=O)N[C@@H](CCCCN)C(=O)N[C@@H](Cc2ccc(O)cc2)C(=O)N[C@H](C(=O)N[C@@H](Cc2ccccc2)C(N)=O)C(C)C)NC(=O)[C@H](Cc2c[nH]c4ccccc24)NC(=O)[C@H](CCCCN)NC(=O)[C@H](Cc2cnc[nH]2)NC(=O)[C@H]([C@@H](C)O)NC(=O)[C@H](CCCNC(=N)N)NC(=O)[C@H](CO)NC3=O)NC(=O)[C@H](CCCCN)NC(=O)[C@H](CC(=O)O)NC(=O)[C@H](CC(N)=O)NC(=O)[C@H](CC(=O)O)NC(=O)[C@@H]2CCCN2C1=O | 3400 | 30
